The target in assay [1] is Replicase polyprotein 1ab (Severe acute respiratory syndrome coronavirus 2) (UniProt P0DTD1). As to the kind of experiment: Inhibition of N-terminal hexa-histidine tagged recombinant SARS-CoV-2 nsp14 RNA cap N7-methyltransferase activity expressed in Escherichia coli C2566 assessed as residual enzyme activity using GpppAC4 synthetic RNA and [3H]-SAM as substrate at 50 uM incubated for 30 mins by filter binding assay based liquid scintillation counter analysis relative to control. The essentials: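 Recombinant nsp14 (10 nM), purified by cobalt IMAC and size exclusion, was premixed with compound at 50 µM (2.5% final DMSO). Then 0.7 µM GpppAC4 RNA, 1.9 µM SAM and 0.1 µM 3H-SAM were added in 40 mM Tris-HCl pH 8.0, 1 mM DTT, 1 mM MgCl2. After 30 min at 30 °C, reactions were stopped by 10-fold ice-cold water dilution, DEAE-filtered, washed and scintillation-counted.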

For assay [2], the target named is Replicase polyprotein 1ab (Severe acute respiratory syndrome coronavirus 2, UniProt P0DTD1). As to the kind of experiment: Inhibition of N-terminal hexa-histidine tagged recombinant SARS-CoV-2 nsp14 RNA cap N7-methyltransferase activity expressed in Escherichia coli C2566 using GpppAC4 synthetic RNA and [3H]-SAM as substrate incubated for 30 mins by filter binding assay based liquid scintillation counter analysis.

Molecules are shown by their SMILES. pIC50: −log10 of the molar value.

A word on the pIC50: it is −log10 of the IC50, conventionally taken in molar units.

Turning to `Nc1ncnc2c1ncn2[C@@H]1O[C@H](Cn2cc(CNS(=O)(=O)c3ccccc3)nn2)[C@@H](O)[C@H]1O`, in assay [1], the Activity came out at 59%. The same measure, in the same setting: the value for `CCN(CCNS(=O)(=O)c1ccc(C)cc1)C[C@H]1O[C@@H](n2cnc3c(N)ncnc32)[C@H](O)[C@@H]1O` was 66%.

Regarding `Nc1ncnc2c1ncn2[C@@H]1O[C@H](CS(=O)(=O)CCNS(=O)(=O)c2ccc(C(F)(F)F)cc2)[C@@H](O)[C@H]1O`, the negative logarithm of the IC50 (pIC50) in assay [2] is 4.42. Moreover, the Activity in assay [1] stood at 37%.

As to `Nc1ncnc2c1ncn2[C@@H]1O[C@H](CSCCNS(=O)(=O)c2ccc(Cl)cc2[N+](=O)[O-])[C@@H](O)[C@H]1O`, in assay [2], the pIC50 was 6.05. In assay [1], the Activity is 2%.

`CCN(Cc1cn(C[C@H]2O[C@@H](n3cnc4c(N)ncnc43)[C@H](O)[C@@H]2O)nn1)S(=O)(=O)c1ccc(C(F)(F)F)cc1`: in assay [1], the Activity is 47%. The same measure, in the same setting: for `CCN(Cc1cn(C[C@H]2O[C@@H](n3cnc4c(N)ncnc43)[C@H](O)[C@@H]2O)nn1)S(=O)(=O)c1ccc(Cl)cc1` the value was 69%. Still for that read-out and setting: the value for `CCN(CCNS(=O)(=O)c1ccc(C(F)(F)F)cc1)C[C@H]1O[C@@H](n2cnc3c(N)ncnc32)[C@H](O)[C@@H]1O` was 83%. Turning to `N#Cc1ccc(S(=O)(=O)NCCSC[C@H]2O[C@@H](n3cnc4c(N)ncnc43)[C@H](O)[C@@H]2O)cc1`, in assay [2], the pIC50 is 4.81. For the same compound, in assay [1], the Activity came to 21%.

On to `Nc1ncnc2c1ncn2[C@@H]1O[C@H](Cn2cc(CNS(=O)(=O)c3ccc(Cl)cc3)nn2)[C@@H](O)[C@H]1O`, for which, in assay [1], the Activity amounted to 72%.

In the case of `Nc1ncnc2c1ncn2[C@@H]1O[C@H](CS(=O)(=O)CCNS(=O)(=O)c2ccc([N+](=O)[O-])cc2)[C@@H](O)[C@H]1O`, the pIC50 in assay [2] is 4.56. The Activity in assay [1] was 27%. The corresponding values for `Nc1ncnc2c1ncn2[C@@H]1O[C@H](CSCCNS(=O)(=O)c2ccc([N+](=O)[O-])cc2)[C@@H](O)[C@H]1O` are 5.33 and 9%. Turning to `CCN(CCNS(=O)(=O)c1ccc(C#N)cc1)C[C@H]1O[C@@H](n2cnc3c(N)ncnc32)[C@H](O)[C@@H]1O`, in assay [1], the Activity was 67%. Consider `Nc1ncnc2c1ncn2[C@@H]1O[C@H](Cn2cc(CNS(=O)(=O)c3ccc(C(F)(F)F)cc3)nn2)[C@@H](O)[C@H]1O`, for which, in assay [1], the Activity worked out at 81%. Turning to `CCN(Cc1cn(C[C@H]2O[C@@H](n3cnc4c(N)ncnc43)[C@H](O)[C@@H]2O)nn1)S(=O)(=O)c1ccc(C)cc1`, the Activity in assay [1] came out at 59%. On the same count and under the same terms, for `CCN(Cc1cn(C[C@H]2O[C@@H](n3cnc4c(N)ncnc43)[C@H](O)[C@@H]2O)nn1)S(=O)(=O)c1ccc(F)cc1` the value was 93%. As for `Nc1ncnc2c1ncn2[C@@H]1O[C@H](CSCCNS(=O)(=O)c2ccc(C(F)(F)F)cc2)[C@@H](O)[C@H]1O`, the negative-log IC50 (pIC50) in assay [2] was 5.14. Moreover, the Activity in assay [1] was 7%.

For `CCN(Cc1cn(C[C@H]2O[C@@H](n3cnc4c(N)ncnc43)[C@H](O)[C@@H]2O)nn1)S(=O)(=O)c1ccc(OC)cc1`, the Activity in assay [1] was 60%. For `Nc1ncnc2c1ncn2[C@@H]1O[C@H](CSCCNS(=O)(=O)c2ccccc2)[C@@H](O)[C@H]1O`, the pIC50 in assay [2] was 5.34. In addition, the Activity in assay [1] came to 13%.

As for `CCN(CCNS(=O)(=O)c1ccc([N+](=O)[O-])cc1)C[C@H]1O[C@@H](n2cnc3c(N)ncnc32)[C@H](O)[C@@H]1O`, the Activity in assay [1] is 57%. `CCN(Cc1cn(C[C@H]2O[C@@H](n3cnc4c(N)ncnc43)[C@H](O)[C@@H]2O)nn1)S(=O)(=O)c1ccccc1`: the Activity in assay [1] was found to be 84%. As for `N#Cc1ccc(S(=O)(=O)NCCS(=O)(=O)C[C@H]2O[C@@H](n3cnc4c(N)ncnc43)[C@H](O)[C@@H]2O)cc1`, the pIC50 in assay [2] was 4.28. The Activity in assay [1] stood at 42%.

`COc1ccc(S(=O)(=O)NCc2cn(C[C@H]3O[C@@H](n4cnc5c(N)ncnc54)[C@H](O)[C@@H]3O)nn2)cc1`: the Activity in assay [1] is 63%. The same measure, in the same setting: for `Nc1ncnc2c1ncn2[C@@H]1O[C@H](Cn2cc(CNS(=O)(=O)c3ccc(F)cc3)nn2)[C@@H](O)[C@H]1O` the value was 91%. Take `Cc1ccc(S(=O)(=O)NCCSC[C@H]2O[C@@H](n3cnc4c(N)ncnc43)[C@H](O)[C@@H]2O)cc1`: the pIC50 in assay [2] is 5.66. For the same compound, the Activity in assay [1] was 10%. Consider `Cc1ccc(S(=O)(=O)NCc2cn(C[C@H]3O[C@@H](n4cnc5c(N)ncnc54)[C@H](O)[C@@H]3O)nn2)cc1`, for which the Activity in assay [1] turned out to be 50%. For `Cc1ccc(S(=O)(=O)NCCS(=O)(=O)C[C@H]2O[C@@H](n3cnc4c(N)ncnc43)[C@H](O)[C@@H]2O)cc1`, the pIC50 in assay [2] is 4.31. In addition, the Activity in assay [1] was determined as 38%.

As to `COc1ccc(S(=O)(=O)NCCSC[C@H]2O[C@@H](n3cnc4c(N)ncnc43)[C@H](O)[C@@H]2O)c([N+](=O)[O-])c1`, in assay [2], the negative-log IC50 (pIC50) is 6.05. Besides, the Activity in assay [1] was 0%. For `Nc1ncnc2c1ncn2[C@@H]1O[C@H](CS(=O)(=O)CCNS(=O)(=O)c2ccccc2)[C@@H](O)[C@H]1O` the same measures were 4.63 and 48%. `Cc1cccc(S(=O)(=O)NCc2cn(C[C@H]3O[C@@H](n4cnc5c(N)ncnc54)[C@H](O)[C@@H]3O)nn2)c1`: the Activity in assay [1] was 82%. The same measure, in the same setting: for `CCN(CCNS(=O)(=O)c1ccccc1)C[C@H]1O[C@@H](n2cnc3c(N)ncnc32)[C@H](O)[C@@H]1O` the value was 87%. Consider `Nc1ncnc2c1ncn2[C@@H]1O[C@H](CSCCNS(=O)(=O)c2ccccc2[N+](=O)[O-])[C@@H](O)[C@H]1O`, for which the pIC50 in assay [2] was 5.69. For the same compound, the Activity in assay [1] was found to be 0%.

Source of the values: ChEMBL document CHEMBL5344479, “N-Arylsulfonamide-based adenosine analogues to target RNA cap N7-methyltransferase nsp14 of SARS-CoV-2” (RSC Med Chem, 2024).
